The target of data set [1] is Hepatocyte growth factor receptor (Homo sapiens, UniProt P08581). The experiment in a line: Inhibition of c-MET (unknown origin) by ELISA.
In data set [2] the test system is BaF3. Briefly: Antiproliferative activity against mouse BaF3 stably expressing human TEL-AXL incubated for 72 hrs. It is filed as functional, cell-based. Particulars: BaF3, 72 h.
The subject of data set [3] is MKN-45. Briefly: Antiproliferative activity against human MKN-45 cells incubated for 72 hrs. The settings on record: MKN-45, 72 h. It is filed as functional, cell-based. Summed up: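 MKN-45 cells (MET-amplified gastric carcinoma) grown in the supplier-recommended medium and serum, seeded at low density and treated the next day across a concentration range for 72 h. Proliferation read by SRB or CCK-8. IC50 obtained from a four-parameter concentration-response fit; mean ± SD of two independent assays.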

Data set [4] can be described thus: Tmax in Sprague-Dawley rat at 3 mg/kg, po via gavage measured up to 24 hrs by LC-MS analysis. It is filed as ADME, organism-based. The settings on record: in vivo. Summed up: (§1)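 Male Sprague-Dawley rats (n = 3) dosed once by oral gavage at 3 mg/kg as a solution in 5% DMSO/95% (0.5% CMC-Na). Blood sampled at 0.25, 0.5, 1, 2, 4, 6, 8 and 24 h, kept on wet ice, serum separated by centrifugation and stored at -20 °C. Serum levels measured by LC-MS/MS; parameters reported as means.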

Data set [5] is described as follows: Half life in Sprague-Dawley rat at 3 mg/kg, po via gavage measured up to 24 hrs by LC-MS analysis. It is filed as ADME, organism-based. The settings on record: in vivo. The method, boiled down: as §1
Data set [6] can be described thus: Cmax in Sprague-Dawley rat at 3 mg/kg, po via gavage measured up to 24 hrs by LC-MS analysis. It is filed as ADME, organism-based. The arrangement: route oral, dose 3 mg/kg, time <=24. The settings on record: in vivo. Summed up: as §1
A short description of data set [7]: AUC (0 to infinity) in Sprague-Dawley rat at 3 mg/kg, po via gavage measured up to 24 hrs by LC-MS analysis. Further details: route oral, dose 3 mg/kg, time <=24. It is filed as ADME, organism-based. Particulars: in vivo. The method, boiled down: as §1
Data set [8] concerns the target Vascular endothelial growth factor receptor 1 (Homo sapiens, UniProt P17948). The experiment in a line: Inhibition of VEGFR1 (unknown origin) by ELISA. On the technique in general: ELISA stands for enzyme-linked immunosorbent assay.
Data set [9] concerns the target Vascular endothelial growth factor receptor 2 (Homo sapiens, UniProt P35968). The experiment in a line: Inhibition of VEGFR2 (unknown origin) by ELISA.
Data set [10] deals with Platelet-derived growth factor receptor beta (Homo sapiens, UniProt P09619). The experiment in a line: Inhibition of PDGFRbeta (unknown origin) by ELISA.
Chain of Platelet-derived growth factor receptor beta (P09619 whole entry): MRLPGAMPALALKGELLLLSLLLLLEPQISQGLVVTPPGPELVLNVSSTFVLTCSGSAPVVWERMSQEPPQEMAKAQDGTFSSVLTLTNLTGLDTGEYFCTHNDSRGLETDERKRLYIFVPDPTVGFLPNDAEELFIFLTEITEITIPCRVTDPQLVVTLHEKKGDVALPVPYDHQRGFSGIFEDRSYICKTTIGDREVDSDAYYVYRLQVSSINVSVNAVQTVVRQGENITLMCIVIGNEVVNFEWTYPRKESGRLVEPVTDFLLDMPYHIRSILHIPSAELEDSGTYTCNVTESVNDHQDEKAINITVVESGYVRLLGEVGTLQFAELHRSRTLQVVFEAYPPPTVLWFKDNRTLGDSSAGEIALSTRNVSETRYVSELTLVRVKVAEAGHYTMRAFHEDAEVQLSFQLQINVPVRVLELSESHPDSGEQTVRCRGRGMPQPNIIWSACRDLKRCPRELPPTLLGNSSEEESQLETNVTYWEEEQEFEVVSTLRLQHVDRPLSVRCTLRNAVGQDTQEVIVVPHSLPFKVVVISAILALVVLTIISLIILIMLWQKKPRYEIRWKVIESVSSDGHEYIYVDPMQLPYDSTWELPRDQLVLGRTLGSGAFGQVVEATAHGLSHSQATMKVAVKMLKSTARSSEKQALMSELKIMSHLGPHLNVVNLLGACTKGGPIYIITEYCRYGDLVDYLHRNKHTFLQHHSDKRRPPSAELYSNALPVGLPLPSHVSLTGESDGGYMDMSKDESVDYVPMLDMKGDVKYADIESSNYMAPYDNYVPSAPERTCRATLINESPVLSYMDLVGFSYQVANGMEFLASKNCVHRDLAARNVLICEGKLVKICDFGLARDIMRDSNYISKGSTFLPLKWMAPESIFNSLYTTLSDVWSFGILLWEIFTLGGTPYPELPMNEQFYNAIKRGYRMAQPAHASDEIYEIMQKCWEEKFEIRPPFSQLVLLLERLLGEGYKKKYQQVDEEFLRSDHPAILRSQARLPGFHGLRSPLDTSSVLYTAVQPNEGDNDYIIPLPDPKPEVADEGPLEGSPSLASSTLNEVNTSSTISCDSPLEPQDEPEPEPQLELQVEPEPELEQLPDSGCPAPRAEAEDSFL
The target of data set [11] is Mast/stem cell growth factor receptor Kit (Homo sapiens, UniProt P10721). The experiment in a line: Inhibition of Kit(unknown origin) by ELISA.
Chain of Mast/stem cell growth factor receptor Kit (P10721 whole entry): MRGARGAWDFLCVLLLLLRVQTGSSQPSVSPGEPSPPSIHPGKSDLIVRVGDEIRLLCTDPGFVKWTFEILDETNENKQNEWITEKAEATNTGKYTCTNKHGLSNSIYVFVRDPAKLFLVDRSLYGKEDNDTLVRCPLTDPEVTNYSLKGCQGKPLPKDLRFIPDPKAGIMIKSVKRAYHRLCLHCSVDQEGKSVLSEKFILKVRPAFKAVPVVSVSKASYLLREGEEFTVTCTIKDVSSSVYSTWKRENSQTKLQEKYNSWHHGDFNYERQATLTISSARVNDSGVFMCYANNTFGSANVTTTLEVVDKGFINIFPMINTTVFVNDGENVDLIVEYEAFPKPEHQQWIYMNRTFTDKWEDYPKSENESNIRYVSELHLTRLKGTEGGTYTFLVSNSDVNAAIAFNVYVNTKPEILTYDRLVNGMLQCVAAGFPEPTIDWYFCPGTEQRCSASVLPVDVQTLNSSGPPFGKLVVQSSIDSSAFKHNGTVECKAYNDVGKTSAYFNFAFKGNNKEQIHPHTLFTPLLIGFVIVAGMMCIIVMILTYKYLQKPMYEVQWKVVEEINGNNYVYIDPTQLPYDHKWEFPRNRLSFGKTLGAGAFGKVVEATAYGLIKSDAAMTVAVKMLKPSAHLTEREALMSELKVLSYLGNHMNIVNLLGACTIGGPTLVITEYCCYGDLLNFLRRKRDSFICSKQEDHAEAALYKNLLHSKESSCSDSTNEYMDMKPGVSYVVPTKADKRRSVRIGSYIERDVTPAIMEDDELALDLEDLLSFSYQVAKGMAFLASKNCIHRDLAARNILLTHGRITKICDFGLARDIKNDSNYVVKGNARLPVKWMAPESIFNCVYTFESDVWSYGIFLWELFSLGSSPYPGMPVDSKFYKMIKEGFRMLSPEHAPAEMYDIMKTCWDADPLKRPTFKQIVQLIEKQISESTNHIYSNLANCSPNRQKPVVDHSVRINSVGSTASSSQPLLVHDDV
For data set [12], the target named is Epidermal growth factor receptor (Homo sapiens, UniProt P00533). Briefly: Inhibition of EGFR (unknown origin) by ELISA.
The target of data set [13] is Receptor tyrosine-protein kinase erbB-2 (Homo sapiens, UniProt P04626). The experiment in a line: Inhibition of ERBB2 (unknown origin) by ELISA.
Chain of Receptor tyrosine-protein kinase erbB-2 (P04626 whole entry): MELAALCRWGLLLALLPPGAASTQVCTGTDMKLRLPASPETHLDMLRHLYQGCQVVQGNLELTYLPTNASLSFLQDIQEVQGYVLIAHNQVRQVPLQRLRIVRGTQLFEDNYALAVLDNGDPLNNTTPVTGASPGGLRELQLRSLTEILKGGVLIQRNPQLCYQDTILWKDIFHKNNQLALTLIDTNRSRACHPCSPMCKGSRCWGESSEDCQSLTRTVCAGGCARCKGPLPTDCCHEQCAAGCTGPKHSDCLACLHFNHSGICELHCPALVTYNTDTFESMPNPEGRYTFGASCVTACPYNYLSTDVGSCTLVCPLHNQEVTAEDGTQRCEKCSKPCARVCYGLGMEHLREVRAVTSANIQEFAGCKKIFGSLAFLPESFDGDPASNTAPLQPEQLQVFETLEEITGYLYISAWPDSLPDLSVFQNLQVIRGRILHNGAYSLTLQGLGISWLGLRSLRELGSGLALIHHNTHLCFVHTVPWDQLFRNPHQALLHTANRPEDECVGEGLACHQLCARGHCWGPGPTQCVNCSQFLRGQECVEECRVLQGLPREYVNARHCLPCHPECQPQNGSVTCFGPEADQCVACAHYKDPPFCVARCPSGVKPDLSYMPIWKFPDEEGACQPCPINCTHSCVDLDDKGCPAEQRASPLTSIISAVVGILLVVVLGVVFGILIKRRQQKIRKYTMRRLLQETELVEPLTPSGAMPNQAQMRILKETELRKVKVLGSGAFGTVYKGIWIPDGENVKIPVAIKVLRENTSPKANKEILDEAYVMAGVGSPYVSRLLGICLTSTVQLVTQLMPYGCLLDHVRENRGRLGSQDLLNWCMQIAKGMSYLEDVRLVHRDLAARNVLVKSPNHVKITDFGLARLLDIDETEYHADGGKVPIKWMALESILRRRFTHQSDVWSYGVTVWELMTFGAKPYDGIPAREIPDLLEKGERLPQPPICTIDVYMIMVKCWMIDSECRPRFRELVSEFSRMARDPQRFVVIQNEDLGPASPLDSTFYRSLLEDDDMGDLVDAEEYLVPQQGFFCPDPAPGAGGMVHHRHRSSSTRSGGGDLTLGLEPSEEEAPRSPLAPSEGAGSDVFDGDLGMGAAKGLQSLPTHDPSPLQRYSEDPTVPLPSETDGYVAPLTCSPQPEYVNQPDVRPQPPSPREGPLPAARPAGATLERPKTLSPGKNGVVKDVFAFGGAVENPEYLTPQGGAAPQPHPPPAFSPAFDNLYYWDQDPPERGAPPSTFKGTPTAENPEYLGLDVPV
Data set [14] has as its target Receptor tyrosine-protein kinase erbB-4 (Homo sapiens, UniProt Q15303). The experiment in a line: Inhibition of ERBB4 (unknown origin) by ELISA.
Data set [15] is described as follows: Inhibition of ABL (unknown origin) by ELISA. Further details: species or system Homo sapiens.
Data set [16] has as its target Insulin-like growth factor 1 receptor (Homo sapiens, UniProt P08069). Briefly: Inhibition of IGF1R (unknown origin) by ELISA.
The target of data set [17] is T1, Tyrosine-protein kinase receptor UFO (Mus musculus) (UniProt Q00993).
T1 sequence (whole entry): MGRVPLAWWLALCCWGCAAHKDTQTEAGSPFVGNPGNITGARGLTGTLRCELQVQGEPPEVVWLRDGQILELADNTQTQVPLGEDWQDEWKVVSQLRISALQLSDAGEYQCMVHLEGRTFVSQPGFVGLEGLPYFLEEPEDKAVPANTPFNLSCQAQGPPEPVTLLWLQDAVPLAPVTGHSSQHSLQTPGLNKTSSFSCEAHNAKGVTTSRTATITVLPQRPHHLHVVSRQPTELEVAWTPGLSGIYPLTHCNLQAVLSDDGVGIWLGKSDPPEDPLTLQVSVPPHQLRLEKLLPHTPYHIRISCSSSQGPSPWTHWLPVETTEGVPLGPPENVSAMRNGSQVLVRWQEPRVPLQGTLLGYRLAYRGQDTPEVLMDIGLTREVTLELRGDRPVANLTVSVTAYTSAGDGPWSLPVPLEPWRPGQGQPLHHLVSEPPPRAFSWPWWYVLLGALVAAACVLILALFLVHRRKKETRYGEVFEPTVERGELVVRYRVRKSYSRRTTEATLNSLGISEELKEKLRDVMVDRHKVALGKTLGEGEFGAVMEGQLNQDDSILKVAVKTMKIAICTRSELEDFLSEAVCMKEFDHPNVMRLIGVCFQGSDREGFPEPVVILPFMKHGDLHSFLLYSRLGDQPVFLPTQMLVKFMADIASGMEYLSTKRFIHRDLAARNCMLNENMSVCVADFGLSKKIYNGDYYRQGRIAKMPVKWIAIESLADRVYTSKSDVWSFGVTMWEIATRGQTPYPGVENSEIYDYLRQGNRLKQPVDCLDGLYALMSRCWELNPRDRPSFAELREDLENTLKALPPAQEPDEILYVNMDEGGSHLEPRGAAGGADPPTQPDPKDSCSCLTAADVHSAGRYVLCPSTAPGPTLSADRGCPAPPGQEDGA
The experiment in a line: Inhibition of AXL phosphorylation in mouse BaF3 by Western blot analysis. The settings on record: dose 0.1-10 nM. Summed up: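 Cells in exponential growth (BaF3 engineered to stably express constitutively active human wild-type TEL-Axl; MKN-45) exposed to the indicated concentrations for 2 h, then lysed in 1× SDS sample buffer. Phosphorylated proteins detected by Western blot.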
In general terms: A western blot detects proteins with antibodies after separation by electrophoresis.

In data set [18] the test system is BaF3. Briefly: Antitumor activity against mouse BaF3 cells stably expressing human TEL-AXL xenografted in nude mouse assessed as tumor growth inhibition at 50 to 100 mg/kg, po administered once daily for 14 consecutive days relative to control. Particulars: dose 50-100 mg/kg; time 14 day. It is filed as functional. For orientation: A xenograft is tissue or cells of one species grown in another, often human tumour cells in immunodeficient mice.

Data set [19] can be described thus: Toxicity in nude mouse xenografted with mouse BaF3 cells stably expressing human TEL-AXL assessed as body weight at 10 to 100 mg/kg, po administered once daily for 14 consecutive days. It is filed as organism-based. Particulars: in vivo, 336 h, dose 10-100 mg/kg, time 14 day. Summed up: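 BaF3/TEL-Axl cells implanted subcutaneously in nude mice and grown to 700–800 mm³; 1.5 mm³ tumor fragments then transplanted sc into the right flank. At 100–200 mm³, mice were randomized (n = 6 per treated group, 12 vehicle). Oral dosing once daily for 14 days at 10 or 50 mg/kg, with the higher dose raised to 100 mg/kg from day 8. Body weight tracked throughout treatment.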

What is called IC50 is the concentration that gives 50% inhibition. Read a high IC50 as lower potency. For orientation: Tmax means the time at which the peak concentration occurs. One may read the half-life as how long it takes for the measured level to halve. What is called Cmax is the peak of the concentration-time curve. One may read the AUC(0-inf) as the area under the concentration-time curve extrapolated to infinity. Higher therefore signals high exposure. Usually TGI stands for the reduction of tumour growth relative to the control group.

Chain of Vascular endothelial growth factor receptor 1 (P17948 whole entry): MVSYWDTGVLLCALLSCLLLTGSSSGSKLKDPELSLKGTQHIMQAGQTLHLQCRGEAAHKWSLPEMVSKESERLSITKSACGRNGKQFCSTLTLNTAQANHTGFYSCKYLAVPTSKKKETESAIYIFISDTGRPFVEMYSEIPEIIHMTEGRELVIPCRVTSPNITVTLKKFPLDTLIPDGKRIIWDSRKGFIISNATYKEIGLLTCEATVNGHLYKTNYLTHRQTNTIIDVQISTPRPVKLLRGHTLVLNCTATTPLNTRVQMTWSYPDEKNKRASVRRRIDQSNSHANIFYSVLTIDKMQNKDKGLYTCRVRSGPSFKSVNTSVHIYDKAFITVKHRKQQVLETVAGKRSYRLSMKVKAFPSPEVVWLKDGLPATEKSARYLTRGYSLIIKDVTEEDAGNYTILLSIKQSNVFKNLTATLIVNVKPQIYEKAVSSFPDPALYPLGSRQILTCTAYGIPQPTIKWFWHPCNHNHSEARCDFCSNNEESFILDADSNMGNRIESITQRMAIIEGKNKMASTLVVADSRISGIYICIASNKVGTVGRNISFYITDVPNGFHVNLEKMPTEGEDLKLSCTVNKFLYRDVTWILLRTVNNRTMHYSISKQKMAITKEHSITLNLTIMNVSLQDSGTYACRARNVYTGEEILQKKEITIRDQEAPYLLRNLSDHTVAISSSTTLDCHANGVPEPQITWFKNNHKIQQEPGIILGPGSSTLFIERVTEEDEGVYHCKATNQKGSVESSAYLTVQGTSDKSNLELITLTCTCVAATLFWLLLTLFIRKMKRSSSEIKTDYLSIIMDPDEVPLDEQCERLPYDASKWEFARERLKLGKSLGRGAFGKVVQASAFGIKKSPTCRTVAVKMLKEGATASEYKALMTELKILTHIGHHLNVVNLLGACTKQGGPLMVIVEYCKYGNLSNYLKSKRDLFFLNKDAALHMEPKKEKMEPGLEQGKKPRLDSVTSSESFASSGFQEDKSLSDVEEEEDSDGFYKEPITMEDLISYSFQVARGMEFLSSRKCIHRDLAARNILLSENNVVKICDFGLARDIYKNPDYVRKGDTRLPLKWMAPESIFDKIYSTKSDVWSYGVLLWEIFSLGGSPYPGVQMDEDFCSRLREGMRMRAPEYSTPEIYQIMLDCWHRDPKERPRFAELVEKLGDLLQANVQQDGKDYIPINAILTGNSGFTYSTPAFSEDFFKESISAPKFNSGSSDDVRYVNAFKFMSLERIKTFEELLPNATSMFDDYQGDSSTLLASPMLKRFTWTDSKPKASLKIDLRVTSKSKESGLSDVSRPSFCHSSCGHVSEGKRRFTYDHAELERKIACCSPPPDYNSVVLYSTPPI

For the molecule `CC(C)n1cc(C(=O)Nc2cc(F)c(-c3c[nH]c4ncnc(N)c34)cc2F)c(=O)c(-c2ccc(F)cc2)c1`, the IC50 in [1] was 4.5 nM; in [2], less than 1 nM; in data set [3], 13.2 nM; in data set [8], more than 1000 nM; in data set [9], more than 1000 nM; in data set [10], more than 1000 nM. For the same molecule, the half-inhibitory concentration (IC50) in data set [11], in data set [12], in [13], in [14], in [15] and in data set [16] was more than 1000 nM each time. Moreover, the time of peak concentration (Tmax) in data set [4] amounted to 1.08 h. For the same molecule, in data set [5], the half-life was 2.74 h. Besides, the Cmax in data set [6] worked out at 14100 ng/mL. This molecule also showed an AUC(0-inf) in data set [7] of 44300 ng·h/mL. Further, the inhibition entry in data set [17] is “Dose-Dependent Effect”. Also, the TGI in data set [18] is listed as 67.4%. Besides, the Activity result in data set [19] is on record as “Non-Toxic”.

Source of the values: ChEMBL document CHEMBL4837207, “Discovery of pyrrolo[2,3-d]pyrimidine derivatives as potent Axl inhibitors: Design, synthesis and biological evaluation” (Eur J Med Chem, 2021).
